Measurements taken from ChEMBL document CHEMBL4130549, “Synthesis and bioactivities study of new antibacterial peptide mimics: The dialkyl cationic amphiphiles” (Eur J Med Chem, 2018).
Activity calls are given as the source filed them. The rule behind the calls is not given here.

Key:
Staphylococcus aureus [1] = experiment: Antibacterial activity against Staphylococcus aureus ATCC 29213 after 16 to 20 hrs by broth microdilution method; format: functional
How it was run: (§1)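 CLSI broth microdilution in cation-adjusted Mueller-Hinton broth. A 4-6 h culture was diluted to about 10⁶ CFU/mL and mixed 1:1 with twofold compound dilutions (256–0.5 µg/mL before mixing) prepared from aqueous stocks. Plates were incubated at 37 °C for 16-20 h. Each concentration was tested in duplicate, and the experiment was repeated at least twice.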

Enterococcus faecalis = experiment: Antibacterial activity against Enterococcus faecalis after 16 to 20 hrs by broth microdilution method; format: functional
How it was run: (§2)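 Broth microdilution per CLSI in cation-adjusted Mueller-Hinton broth; 4-6 h cultures (~10⁸ CFU/mL) diluted to ~10⁶ CFU/mL and mixed 1:1 with twofold dilutions of water-dissolved compound (256 to 0.5 µg/mL). Incubated 16-20 h at 37 °C; MIC read visually. Each concentration run in duplicate, whole experiment repeated at least twice. MRSA, KPC and NDM-1 strains were clinical isolates.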

Escherichia coli [2] = experiment: Antibacterial activity against Escherichia coli ATCC 25922 after 16 to 20 hrs by broth microdilution method; format: functional; how it was run: as §2
Salmonella enterica = experiment: Antibacterial activity against Salmonella enterica after 16 to 20 hrs by broth microdilution method; format: functional; how it was run: as §2
Staphylococcus aureus [3] = experiment: Antibacterial activity against methicillin-resistant Staphylococcus aureus after 16 to 20 hrs by broth microdilution method; format: functional; how it was run: as §1
[4] = Hemolytic activity in sheep RBC after 1 hr; format: ADME, cell-based, Ovis aries, Erythrocyte; conditions: sheep red blood cells (erythrocytes)
How it was run: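 Sheep RBCs suspended at 5% in PBS; 150 µL added to 50 µL compound dilutions (5120 to 10 µg/mL series). Incubated 1 h at 37 °C, then centrifuged; supernatant absorbance read at 540 nm. Lysis (%) = (A−A0)/(Atotal−A0)×100, with untreated 5% RBC as A0 and 0.1% Triton X-100 as total.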

Staphylococcus aureus [5] = experiment: Antibacterial activity against methicillin-resistant Staphylococcus aureus isolate M1 after 16 to 20 hrs by broth microdilution method; format: functional; how it was run: as §1
Staphylococcus aureus [6] = experiment: Antibacterial activity against methicillin-resistant Staphylococcus aureus isolate M4 after 16 to 20 hrs by broth microdilution method; format: functional; how it was run: as §1
Staphylococcus aureus [7] = experiment: Antibacterial activity against methicillin-resistant Staphylococcus aureus isolate M6 after 16 to 20 hrs by broth microdilution method; format: functional; how it was run: as §1
Staphylococcus aureus [8] = experiment: Antibacterial activity against methicillin-resistant Staphylococcus aureus isolate M7 after 16 to 20 hrs by broth microdilution method; format: functional; how it was run: as §1
Staphylococcus aureus [9] = experiment: Antibacterial activity against methicillin-resistant Staphylococcus aureus isolate M8 after 16 to 20 hrs by broth microdilution method; format: functional; how it was run: as §1
Klebsiella pneumoniae [10] = experiment: Antibacterial activity against carbapenemase-producing Klebsiella pneumoniae isolate K1 after 16 to 20 hrs by broth microdilution method; format: functional; how it was run: as §2
Klebsiella pneumoniae [11] = experiment: Antibacterial activity against carbapenemase-producing Klebsiella pneumoniae isolate K3 after 16 to 20 hrs by broth microdilution method; format: functional; how it was run: as §2
Klebsiella pneumoniae [12] = experiment: Antibacterial activity against carbapenemase-producing Klebsiella pneumoniae isolate K4 after 16 to 20 hrs by broth microdilution method; format: functional; how it was run: as §2
Klebsiella pneumoniae [13] = experiment: Antibacterial activity against carbapenemase-producing Klebsiella pneumoniae isolate K5 after 16 to 20 hrs by broth microdilution method; format: functional; how it was run: as §2
Klebsiella pneumoniae [14] = experiment: Antibacterial activity against carbapenemase-producing Klebsiella pneumoniae isolate K6 after 16 to 20 hrs by broth microdilution method; format: functional; how it was run: as §2
Klebsiella pneumoniae [15] = experiment: Antibacterial activity against carbapenemase-producing Klebsiella pneumoniae isolate K7 after 16 to 20 hrs by broth microdilution method; format: functional; how it was run: as §2
Klebsiella pneumoniae [16] = experiment: Antibacterial activity against carbapenemase-producing Klebsiella pneumoniae isolate K8 after 16 to 20 hrs by broth microdilution method; format: functional; how it was run: as §2
Klebsiella pneumoniae [17] = experiment: Antibacterial activity against carbapenemase-producing Klebsiella pneumoniae isolate K10 after 16 to 20 hrs by broth microdilution method; format: functional; how it was run: as §2
Enterobacteriaceae [18] = experiment: Antibacterial activity against NDM-1-producing Enterobacteriaceae isolate N2 after 16 to 20 hrs by broth microdilution method; format: functional; how it was run: as §2
Enterobacteriaceae [19] = experiment: Antibacterial activity against NDM-1-producing Enterobacteriaceae isolate N3 after 16 to 20 hrs by broth microdilution method; format: functional; how it was run: as §2
Enterobacteriaceae [20] = experiment: Antibacterial activity against NDM-1-producing Enterobacteriaceae isolate N4 after 16 to 20 hrs by broth microdilution method; format: functional; how it was run: as §2
Enterobacteriaceae [21] = experiment: Antibacterial activity against NDM-1-producing Enterobacteriaceae isolate N8 after 16 to 20 hrs by broth microdilution method; format: functional; how it was run: as §2
Enterobacteriaceae [22] = experiment: Antibacterial activity against NDM-1-producing Enterobacteriaceae isolate N9 after 16 to 20 hrs by broth microdilution method; format: functional; how it was run: as §2
Staphylococcus aureus [23] = experiment: Bactericidal activity against methicillin-resistant Staphylococcus aureus after 20 to 24 hrs by broth microdilution method; format: functional
How it was run: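 For MBC, 20 µL from wells of the broth microdilution MIC plate showing little or no turbidity was plated on agar and incubated 20-24 h at 37 °C. MBC was the lowest concentration giving no colonies.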

Staphylococcus aureus [24] = experiment: Bactericidal activity against methicillin-resistant Staphylococcus aureus after 20 to 24 hrs in presence of 50% serum by broth microdilution method; format: functional, organism-based
How it was run: (§3)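 MRSA at 10⁵ CFU/mL in 50% Mueller-Hinton broth plus 50% sheep serum, plasma or defibrinated whole blood. Serum and plasma were separated by centrifugation at 3,500 rpm for 10 min. Aqueous compound dilutions (512–4 µg/mL before mixing) were combined 1:3 with the suspension and incubated 20-24 h at 37 °C. Wells were plated on Mueller-Hinton agar for a further 20-24 h; MBC was taken as no colonies.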

Staphylococcus aureus [25] = experiment: Bactericidal activity against methicillin-resistant Staphylococcus aureus after 20 to 24 hrs in presence of 50% blood by broth microdilution method; format: functional, organism-based; how it was run: as §3
Staphylococcus aureus [26] = experiment: Ratio of MBC for methicillin-resistant Staphylococcus aureus in presence of 50% blood to MBC for methicillin-resistant Staphylococcus aureus; format: functional; how it was run: as §3
Staphylococcus aureus [27] = experiment: Induction of cytoplasmic membrane depolarization in Staphylococcus aureus ATCC 29213 at 20 ug/ml measured every 2 mins for 12 mins by diSC35 staining based fluorescence assay; format: functional, organism-based
How it was run: (§4)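 Mid-log cells (4–6 h) pelleted, washed and resuspended (~10^8 CFU/mL) in PBS for S. aureus, or in 5 mM HEPES, 5 mM glucose and 100 mM KCl (1:1:1) for E. coli. Preloaded with diSC35 (10 µM, 50 µL), 30 min for S. aureus and 40 min plus EDTA (200 µM, 50 µL) for E. coli. Baseline read 8 min (ex 622/em 670 nm), then compound added to 20 µg/mL final and read every 2 min for 12 min. Water control.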

Escherichia coli [28] = experiment: Induction of cytoplasmic membrane depolarization in Escherichia coli ATCC 25922 at 20 ug/ml measured every 2 mins for 12 mins by diSC35 staining based fluorescence assay; format: functional, organism-based; how it was run: as §4
Escherichia coli [29] = experiment: Induction of inner membrane permeabilization in Escherichia coli ATCC 25922 at 20 ug/ml measured every 2 mins for 12 mins by propidium iodide staining based fluorescence assay; format: functional, organism-based
How it was run: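 Mid-log cells (~10^8 CFU/mL) pre-incubated with propidium iodide (10 µM, 50 µL), 30 min for S. aureus and 40 min for E. coli. Fluorescence (ex 535/em 617 nm) read for 8 min, then compound added to 20 µg/mL final and monitored every 2 min for 12 min. Water-treated control.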

Staphylococcus aureus [30] = experiment: Bactericidal activity against Staphylococcus aureus after 20 to 24 hrs using compounds preincubated with 50% plasma for 3 to 6 hrs by broth microdilution method

| SMILES | MIC (Staphylococcus aureus [1]) | MIC (Enterococcus faecalis) | MIC (Escherichia coli [2]) | MIC (Salmonella enterica) | MIC (Staphylococcus aureus [3]) | HC50 at 1 h [4] | MIC (Staphylococcus aureus [5]) | MIC (Staphylococcus aureus [6]) | MIC (Staphylococcus aureus [7]) | MIC (Staphylococcus aureus [8]) | MIC (Staphylococcus aureus [9]) | MIC (Klebsiella pneumoniae [10]) | MIC (Klebsiella pneumoniae [11]) | MIC (Klebsiella pneumoniae [12]) | MIC (Klebsiella pneumoniae [13]) | MIC (Klebsiella pneumoniae [14]) | MIC (Klebsiella pneumoniae [15]) | MIC (Klebsiella pneumoniae [16]) | MIC (Klebsiella pneumoniae [17]) | MIC (Enterobacteriaceae [18]) | further results |
| --- | --- | --- | --- | --- | --- | --- | --- | --- | --- | --- | --- | --- | --- | --- | --- | --- | --- | --- | --- | --- | --- |
| CCCCCCCCN(CCCCCCCC)C(=O)[C@@H](N)CCCCN.Cl.Cl | 2 µg/mL | 2 µg/mL | 2 µg/mL | 4 µg/mL | 0.5 µg/mL | 225 µg/mL | 1 µg/mL | 1 µg/mL | 0.5 µg/mL | 0.5 µg/mL | 1 µg/mL | 2 µg/mL | 2 µg/mL | 2 µg/mL | 2 µg/mL | 2 µg/mL | 2 µg/mL | 1 µg/mL | 2 µg/mL | 8 µg/mL | MIC (Enterobacteriaceae [19]): 8 µg/mL; MIC (Enterobacteriaceae [20]): 8 µg/mL; MIC (Enterobacteriaceae [21]): 8 µg/mL; MIC (Enterobacteriaceae [22]): 8 µg/mL; MBC (Staphylococcus aureus [23]): 4 to 8 µg/mL; Activity (Staphylococcus aureus [24]): Active; Activity (Staphylococcus aureus [25]): inactive; Ratio (Staphylococcus aureus [26]): 8 - 16; Activity (Staphylococcus aureus [27]): Active; Activity (Escherichia coli [28]): Active; Activity (Escherichia coli [29]): Active; MBC (Staphylococcus aureus [30]): 16 µg/mL |
| CCCCCCCCCN(CCCCCCCCC)C(=O)[C@@H](N)CCCN=C(N)N.Cl.Cl.Cl | 1 µg/mL | 2 µg/mL | 2 µg/mL | 4 µg/mL | 2 µg/mL | 119 µg/mL | 2 µg/mL | 1 µg/mL | 2 µg/mL | 2 µg/mL | 2 µg/mL | 4 µg/mL | 4 µg/mL | 2 µg/mL | 4 µg/mL | 4 µg/mL | 4 µg/mL | 4 µg/mL | 4 µg/mL | 4 µg/mL | MIC (Enterobacteriaceae [19]): 4 µg/mL; MIC (Enterobacteriaceae [20]): 4 µg/mL; MIC (Enterobacteriaceae [21]): 2 µg/mL; MIC (Enterobacteriaceae [22]): 4 µg/mL; MBC (Staphylococcus aureus [23]): 4 to 8 µg/mL; Activity (Staphylococcus aureus [24]): Active; Activity (Staphylococcus aureus [25]): inactive; Ratio (Staphylococcus aureus [26]): 8 - 16; Activity (Staphylococcus aureus [27]): Active; Activity (Escherichia coli [28]): Active; Activity (Escherichia coli [29]): Active; MBC (Staphylococcus aureus [30]): 16 µg/mL |
| CCCCCCCCCCN(CCCCCCCCCC)C(=O)[C@@H](N)CCCCN.Cl.Cl | 4 µg/mL | 2 µg/mL | 2 µg/mL | 2 µg/mL | 1 µg/mL | 98 µg/mL | 1 µg/mL | 2 µg/mL | 1 µg/mL | 1 µg/mL | 1 µg/mL | 4 µg/mL | 4 µg/mL | 4 µg/mL | 4 µg/mL | 4 µg/mL | 4 µg/mL | 2 µg/mL | 4 µg/mL | 4 µg/mL | MIC (Enterobacteriaceae [19]): 4 µg/mL; MIC (Enterobacteriaceae [20]): 4 µg/mL; MIC (Enterobacteriaceae [21]): 4 µg/mL; MIC (Enterobacteriaceae [22]): 4 µg/mL; MBC (Staphylococcus aureus [23]): 4 to 8 µg/mL; Activity (Staphylococcus aureus [24]): Active; Activity (Staphylococcus aureus [25]): inactive; Ratio (Staphylococcus aureus [26]): 8 - 16; Activity (Staphylococcus aureus [27]): Active; Activity (Escherichia coli [28]): Active; Activity (Escherichia coli [29]): Active; MBC (Staphylococcus aureus [30]): 16 µg/mL |
| CCCCCCCCCN(CCCCCCCCC)C(=O)[C@@H](N)CCCCN.Cl.Cl | 1 µg/mL | 1 µg/mL | 2 µg/mL | 2 µg/mL | 0.5 µg/mL | 133 µg/mL | 1 µg/mL | 2 µg/mL | 1 µg/mL | 1 µg/mL | 1 µg/mL | 2 µg/mL | 2 µg/mL | 2 µg/mL | 2 µg/mL | 2 µg/mL | 2 µg/mL | 2 µg/mL | 2 µg/mL | 2 µg/mL | MIC (Enterobacteriaceae [19]): 2 µg/mL; MIC (Enterobacteriaceae [20]): 2 µg/mL; MIC (Enterobacteriaceae [21]): 2 µg/mL; MIC (Enterobacteriaceae [22]): 4 µg/mL; MBC (Staphylococcus aureus [23]): 4 to 8 µg/mL; Activity (Staphylococcus aureus [24]): Active; Activity (Staphylococcus aureus [25]): inactive; Ratio (Staphylococcus aureus [26]): 8 - 16; Activity (Staphylococcus aureus [27]): Active; Activity (Escherichia coli [28]): Active; Activity (Escherichia coli [29]): Active; MBC (Staphylococcus aureus [30]): 16 µg/mL |
